Activity calls are given as the source filed them. No cut-off for these calls is given here.
Key:
[1] = molecular target: cGMP-dependent protein kinase (Eimeria tenella, UniProt Q8MMZ8); experiment: Inhibition of Eimeria tenella parasite-specific cGMP-dependent protein kinase
Eimeria acervulina [2] = experiment: Antiparasitic activity against Eimeria acervulina at 50 ppm administered orally through feed after 7 days; assay type: functional
Summary of the method: (§1)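 Each compound was given orally in the feed, and its anticoccidial activity was ranked in a seven-day efficacy model. Each Eimeria species got its own quantitative measure.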

Eimeria tenella [3] = experiment: Antiparasitic activity against Eimeria tenella at 50 ppm administered orally through feed after 7 days; assay type: functional; summary of the method: as §1
Eimeria mitis [4] = experiment: Antiparasitic activity against Eimeria mitis at 50 ppm administered orally through feed after 7 days; assay type: functional; summary of the method: as §1
Eimeria maxima [5] = experiment: Antiparasitic activity against Eimeria maxima at 50 ppm administered orally through feed after 7 days; assay type: functional; summary of the method: as §1
Eimeria maxima [6] = experiment: Antiparasitic activity against Eimeria maxima at 6 ppm administered orally through feed after 7 days; assay type: functional; summary of the method: as §1
Eimeria acervulina [7] = experiment: Antiparasitic activity against Eimeria acervulina at 6 ppm administered orally through feed after 7 days; assay type: functional; summary of the method: as §1
Eimeria mitis [8] = experiment: Antiparasitic activity against Eimeria mitis at 6 ppm administered orally through feed after 7 days; assay type: functional; summary of the method: as §1
Eimeria tenella [9] = experiment: Antiparasitic activity against Eimeria tenella at 6 ppm administered orally through feed after 7 days; assay type: functional; summary of the method: as §1

Sequence of cGMP-dependent protein kinase (Q8MMZ8 whole entry): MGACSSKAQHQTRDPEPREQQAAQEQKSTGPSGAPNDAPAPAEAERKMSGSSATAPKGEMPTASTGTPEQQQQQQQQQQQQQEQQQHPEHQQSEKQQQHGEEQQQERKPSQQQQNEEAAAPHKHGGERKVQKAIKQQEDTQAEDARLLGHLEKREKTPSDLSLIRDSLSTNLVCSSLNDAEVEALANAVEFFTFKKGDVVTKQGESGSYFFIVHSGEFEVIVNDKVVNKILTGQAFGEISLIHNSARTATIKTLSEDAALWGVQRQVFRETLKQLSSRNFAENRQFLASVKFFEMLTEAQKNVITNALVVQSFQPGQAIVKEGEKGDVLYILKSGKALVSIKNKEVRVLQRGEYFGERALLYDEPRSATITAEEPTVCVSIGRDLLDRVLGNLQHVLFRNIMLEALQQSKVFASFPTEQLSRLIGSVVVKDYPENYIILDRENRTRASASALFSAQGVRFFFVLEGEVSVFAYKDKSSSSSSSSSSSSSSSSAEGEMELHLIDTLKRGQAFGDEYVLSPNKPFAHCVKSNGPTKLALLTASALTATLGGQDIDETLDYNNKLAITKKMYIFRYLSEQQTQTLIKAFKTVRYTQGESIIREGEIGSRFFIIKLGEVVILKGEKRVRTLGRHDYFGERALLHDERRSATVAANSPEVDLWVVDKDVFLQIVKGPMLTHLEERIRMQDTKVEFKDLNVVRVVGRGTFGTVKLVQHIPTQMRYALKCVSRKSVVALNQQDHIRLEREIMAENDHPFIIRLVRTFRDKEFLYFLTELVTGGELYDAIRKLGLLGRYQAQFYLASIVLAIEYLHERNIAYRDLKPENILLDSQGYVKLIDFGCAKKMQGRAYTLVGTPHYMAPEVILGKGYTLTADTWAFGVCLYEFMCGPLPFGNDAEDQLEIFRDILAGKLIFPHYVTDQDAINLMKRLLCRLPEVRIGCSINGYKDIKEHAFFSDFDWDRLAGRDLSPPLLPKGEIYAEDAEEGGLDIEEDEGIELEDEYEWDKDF

Compound	IC50 [1] [pM]	Activity (Eimeria acervulina [2]) [%]	Activity (Eimeria tenella [3]) [%]	Activity (Eimeria mitis [4])	Activity (Eimeria maxima [5]) [%]	Activity (Eimeria maxima [6]) [%]	Activity (Eimeria acervulina [7]) [%]	Activity (Eimeria mitis [8]) [%]	Activity (Eimeria tenella [9]) [%]
OCCN1CCC(c2ccc3c(-c4ccncn4)c(-c4ccc(F)cc4)[nH]c3c2)CC1	800	50	99	100%	<50	–	–	–	–
Fc1ccc(-c2[nH]c3cc(N4CCOCC4)ccc3c2-c2ccncc2)cc1	9200	<50	50	<50%	–	–	–	–	–
CN1CCC(c2ccn3c(-c4ccnc(N)n4)c(-c4ccc(F)cc4)nc3c2)CC1	–	–	–	–	–	100	80	80	100
CN1CC(c2ccc3c(-c4ccncc4)c(-c4ccc(F)cc4)[nH]c3c2)C1	620	<50	50	<50%	–	–	–	–	–
CN1CCN(C(=O)c2ccc3[nH]c(-c4ccc(F)cc4)c(-c4ccncc4)c3c2)CC1	12700	<50	80	inactive	–	–	–	–	–
CN1CCC(c2ccc3c(-c4ccncn4)c(-c4ccc(F)cc4)[nH]c3c2)CC1	400	99	<50	50%	<50	–	–	–	–
CN1CCN(c2ccc3c(-c4ccncc4)c(-c4ccc(F)cc4)[nH]c3c2)CC1	–	<50	<50	<50%	–	–	–	–	–
CN1CCN(Cc2ccc3c(-c4ccncc4)c(-c4ccc(F)cc4)[nH]c3c2)CC1	8900	<50	80	<50%	–	–	–	–	–
Fc1ccc(-c2[nH]c3cc(C4CCNCC4)ccc3c2-c2ccncn2)cc1	650	<50	<50	<50%	<50	–	–	–	–
CN1CCC(Cc2ccc3c(-c4ccncc4)c(-c4ccc(F)cc4)[nH]c3c2)CC1	1600	<50	<50	50%	–	–	–	–	–

Further lines, with some results ahead:

IC50 [1] [pM]	Compound	Activity (Eimeria acervulina [2]) [%]	Activity (Eimeria tenella [3]) [%]	Activity (Eimeria mitis [4])	Activity (Eimeria maxima [5]) [%]	Activity (Eimeria maxima [6]) [%]	Activity (Eimeria acervulina [7]) [%]	Activity (Eimeria mitis [8]) [%]	Activity (Eimeria tenella [9]) [%]
150	Fc1ccc(-c2[nH]c3cc(C4CCNCC4)ccc3c2-c2ccncc2)cc1	<50	<50	<50%	<50	–	–	–	–
300	Nc1nccc(-c2c(-c3ccc(F)cc3)[nH]c3cc(C4CCN(CCO)CC4)ccc23)n1	<50	<50	–	<50	–	–	–	–
160	CCN1CCC(c2ccc3c(-c4ccncc4)c(-c4ccc(F)cc4)[nH]c3c2)CC1	<50	50	80%	80	–	–	–	–
150	CN1CCC(c2ccc3c(-c4ccncc4)c(-c4ccc(F)cc4)[nH]c3c2)CC1	99	50	99%	50	–	–	–	–
210	Nc1nccc(-c2c(-c3ccc(F)cc3)[nH]c3cc(C4CCNCC4)ccc23)n1	<50	<50	–	<50	–	–	–	–
100	OCCN1CCC(c2ccc3c(-c4ccncc4)c(-c4ccc(F)cc4)[nH]c3c2)CC1	80	50	80%	<50	–	–	–	–
220	CN1CCC(c2ccc3c(-c4ccnc(N)n4)c(-c4ccc(F)cc4)[nH]c3c2)CC1	<50	80	–	<50	–	–	–	–
